Source: article PMC4067939 (Bioorganic & medicinal chemistry, 2014)
Entries after “also recorded” stand apart in the source; their conditions may differ.

Experiments:
[1] = molecular target: T1, GGDPS (Homo sapiens, UniProt O95749); settings: cited from earlier work
T1 sequence (O95749 1-300): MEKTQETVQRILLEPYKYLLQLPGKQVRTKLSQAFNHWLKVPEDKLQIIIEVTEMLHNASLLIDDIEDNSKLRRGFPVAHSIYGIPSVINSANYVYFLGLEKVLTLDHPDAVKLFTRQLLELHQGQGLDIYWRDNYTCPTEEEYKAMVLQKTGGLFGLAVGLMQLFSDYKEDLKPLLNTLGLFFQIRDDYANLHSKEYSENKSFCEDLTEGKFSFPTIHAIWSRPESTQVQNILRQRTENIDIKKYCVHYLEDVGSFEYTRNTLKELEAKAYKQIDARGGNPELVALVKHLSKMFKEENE

[2] = system: Rab6 geranylgeranylation in RPMI-8226 cells; assay type: cell-based, human; settings: 10 µM, 48 hours, Figure 3A
Summary of the method: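 Triton X-114 lysis gave aqueous (cytosolic) and detergent (membrane) fractions. Equal protein (BCA) was run on SDS-PAGE and blotted to PVDF for Rab6 with HRP/ECL detection. Loading controls were β-tubulin (aqueous) and calnexin (detergent). Gels represent two independent experiments.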

[3] = molecular target: T2, GGTase II (Rattus norvegicus, UniProt Q08602+Q08603); assay: GGTase II enzyme assay; assay type: biochemical; settings: for inhibitory activity against GGTase II: at concentrations up to 1 mM
T2 sequence (Q08602 1-567): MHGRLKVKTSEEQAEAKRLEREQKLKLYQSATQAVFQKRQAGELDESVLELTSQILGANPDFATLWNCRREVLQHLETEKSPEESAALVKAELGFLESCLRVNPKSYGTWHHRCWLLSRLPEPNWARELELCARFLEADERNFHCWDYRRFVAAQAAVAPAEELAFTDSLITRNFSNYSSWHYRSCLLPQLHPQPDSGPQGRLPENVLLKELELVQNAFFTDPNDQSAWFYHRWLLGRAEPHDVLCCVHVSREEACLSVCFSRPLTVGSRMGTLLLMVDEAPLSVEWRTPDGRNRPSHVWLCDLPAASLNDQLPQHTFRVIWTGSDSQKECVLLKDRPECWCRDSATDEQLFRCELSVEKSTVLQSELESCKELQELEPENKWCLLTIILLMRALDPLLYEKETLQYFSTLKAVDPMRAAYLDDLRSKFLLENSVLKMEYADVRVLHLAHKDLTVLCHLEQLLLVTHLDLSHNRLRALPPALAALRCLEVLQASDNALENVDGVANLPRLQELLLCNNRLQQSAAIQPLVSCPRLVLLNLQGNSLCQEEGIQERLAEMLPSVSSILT
T2 sequence (Q08603 1-331): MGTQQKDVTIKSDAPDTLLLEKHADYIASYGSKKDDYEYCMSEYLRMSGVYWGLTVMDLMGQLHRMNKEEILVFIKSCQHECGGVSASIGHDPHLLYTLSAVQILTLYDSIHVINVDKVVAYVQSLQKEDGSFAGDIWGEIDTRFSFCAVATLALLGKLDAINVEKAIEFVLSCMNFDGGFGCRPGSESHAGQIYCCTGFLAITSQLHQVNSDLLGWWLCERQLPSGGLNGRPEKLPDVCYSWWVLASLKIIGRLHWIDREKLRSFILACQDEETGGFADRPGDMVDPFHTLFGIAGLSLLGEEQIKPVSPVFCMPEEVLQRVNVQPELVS
Summary of the method: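 Reaction mix: 30 nM recombinant GGTase II, 2 µM His-tagged Rab1A (E. coli-expressed, Ni-NTA purified) and 1 µM REP-2 in 50 mM sodium HEPES, 5 mM MgCl₂, 1 mM DTT, 1 mM NP-40, ±test compound. Started with 5 µM [³H]-GGPP, 20 min at 37 °C, stopped with 10% HCl/EtOH. P-81 filters were EtOH-washed and scintillation-counted. IC50 came from concentration-response curves.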

[4] = system: Rap1a geranylgeranylation in RPMI-8226 cells; assay: Immunoblot of unmodified Rap1a in RPMI-8226 cells; assay type: cell-based, human; settings: 48 hours; for disruption of Rap1a geranylgeranylation (accumulation of unmodified Rap1a): 10 µM, Figure 3A; for concentration at which unmodified Rap1a is observed: tested at 0.1, 1, 10 µM
Summary of the method: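 Whole-cell lysates were made in RIPA buffer with protease/phosphatase inhibitors, BCA-normalised, and run on SDS-PAGE/PVDF immunoblot. The antibody recognises only unmodified Rap1a; β-tubulin was the loading control; detection was HRP/ECL. Gels represent two independent experiments.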

[5] = molecular target: T1, GGDPS; assay: GGDPS enzyme assay; assay type: biochemical; settings: in vitro enzyme assay
[6] = molecular target: T2, GGTase II; settings: ref our prior studies; cited from earlier work
[7] = system: intracellular FPP levels in RPMI-8226 cells; assay: Measurement of intracellular FPP levels in RPMI-8226 cells; assay type: cell-based, human; settings: 1 µM, 24 hours, Figure 4
Summary of the method: (§1)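 Isoprenoid pyrophosphates were extracted in butanol/75mM ammonium hydroxide/ethanol (1:1.25:2.75) and dried under nitrogen. FPP was coupled to fluorescent GCVLS by FTase and GGPP to GCVLL by GGTase I. Peptides were quantified by reversed-phase HPLC-fluorescence. Results are % untreated control, mean ± SD, n=2, unpaired two-tailed t-test.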

[8] = system: monoclonal protein trafficking in RPMI-8226 cells; assay: Monoclonal protein quantitation; assay type: cell-based, human; settings: 10 µM, 48 hours, Figure 5
Summary of the method: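 Cells were lysed in RIPA with protease/phosphatase inhibitors and protein measured by BCA. Intracellular lambda light chain was quantified by human lambda light chain ELISA. Results are % untreated control, mean ± SD, n=3, unpaired two-tailed t-test (α 0.05).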

[9] = system: intracellular GGPP levels in RPMI-8226 cells; assay: Measurement of intracellular GGPP levels in RPMI-8226 cells; assay type: cell-based, human; settings: 1 µM, 24 hours, Figure 4
Summary of the method: as §1

[10] = molecular target: FTase (Rattus norvegicus, UniProt Q02293+Q04631); assay: FTase enzyme assay; assay type: biochemical
Summary of the method: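 Ran 1 h at 30 °C, then ice and acetonitrile/5% HCl stop. Centrifuged supernatant went to HPLC with fluorescence detection of prenylated peptide. IC50 came from concentration-response curves.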

Compound | disruption of Rab6 geranylgeranylation (Rab6 in aqueous fraction) [2] | IC50 [3] | inhibitory activity against GGTase II [3] | disruption of Rap1a geranylgeranylation (accumulation of unmodified Rap1a) [4] | effect on intracellular lambda light chain levels [8] | also measured
2E,6Z-farnesylbisphosphonate [Compound 22] | – | – | – | – | – | fold less potent GGDPS inhibitor than the 2E,6E-isomer ([1]; farnesyl bisphosphonate isomers): approximately 6 fold
CC(C)=CCC[C@@]1(C)O[C@@H]1Cn1cc(CC(P(=O)([O-])[O-])P(=O)([O-])[O-])nn1.[Na+].[Na+].[Na+].[Na+] (racemic) [Compound 12, Sodium (E)-(2-(1-((3-methyl-3-(4-methylpent-3-en-1-yl)oxiran-2-yl)methyl)-1H-1,2,3-triazol-4-yl)ethane-1,1-diyl)bis(phosphonate)] | neither of the epoxide derivatives (12 and 20) displayed activity in this assay | > 1000 µM | neither of the individual olefin isomers (11 or 19) nor the related epoxides (12 or 20) displayed inhibitory activity | neither of the epoxide derivatives (12 and 20) displayed activity in this assay | – | –
CC(C)=CCC[C@]1(C)O[C@@H]1Cn1cc(CC(P(=O)([O-])[O-])P(=O)([O-])[O-])nn1.[Na+].[Na+].[Na+].[Na+] (racemic) [Compound 20, Sodium (Z)-(2-(1-((3-methyl-3-(4-methylpent-3-en-1-yl)oxiran-2-yl)methyl)-1H-1,2,3-triazol-4-yl)ethane-1,1-diyl)bis(phosphonate)] | neither of the epoxide derivatives (12 and 20) displayed activity in this assay | > 1000 µM | neither of the individual olefin isomers (11 or 19) nor the related epoxides (12 or 20) displayed inhibitory activity | neither of the epoxide derivatives (12 and 20) displayed activity in this assay | – | GGDPS activity, comparison in words [5]: reduces the activity against GGDPS to a level comparable to the geranyl triazole
CC(C)=CCCC(C)=CCn1cc(CC(P(=O)([O-])[O-])P(=O)([O-])[O-])nn1.[Na+].[Na+].[Na+].[Na+] [Compound 1] | A similar pattern was displayed | > 1000 µM | – | A similar pattern was displayed | induces an accumulation of intracellular lambda light chain equivalent to that induced by the positive control DGBP | inhibition of GGTase II [6]: does not inhibit GGTase II; effect on intracellular FPP levels [7]: increased FPP levels; effect on intracellular GGPP levels [9]: decreased GGPP levels
CC(C)=CCC/C(C)=C/Cn1cc(CC(P(=O)([O-])[O-])P(=O)([O-])[O-])nn1.[Na+].[Na+].[Na+].[Na+] [Compound 11, Sodium (E)-(2-(1-(3,7-dimethylocta-2,6-dien-1-yl)-1H-1,2,3-triazol-4-yl)ethane-1,1-diyl)bis(phosphonate)] | – | > 1000 µM | neither of the individual olefin isomers (11 or 19) nor the related epoxides (12 or 20) displayed inhibitory activity | only weakly disrupted Rap1a geranylgeranylation | has no effect on intracellular light chain levels | IC50 [10]: > 500 µM; disruption of Rap1a geranylgeranylation at 10 µM ([4]; Figure 3B): only weakly disrupted Rap1a geranylgeranylation
CC(C)=CCC/C(C)=C\Cn1cc(CC(P(=O)([O-])[O-])P(=O)([O-])[O-])nn1.[Na+].[Na+].[Na+].[Na+] [Compound 19, Sodium (Z)-(2-(1-(3,7-dimethylocta-2,6-dien-1-yl)-1H-1,2,3-triazol-4-yl)ethane-1,1-diyl)bis(phosphonate)] | effectively disrupted both Rap1a and Rab6 geranylation | > 1000 µM | neither of the individual olefin isomers (11 or 19) nor the related epoxides (12 or 20) displayed inhibitory activity | effectively disrupted both Rap1a and Rab6 geranylation | This activity is a consequence of the neryl triazole 19; also recorded: disrupts monoclonal protein trafficking | effect on intracellular FPP levels [7]: increased FPP levels; also recorded: increases intracellular FPP levels; GGDPS activity, comparison in words [5]: slightly less potent; effect on intracellular GGPP levels [9]: even more potently decreased GGPP levels; also recorded: depletes cells of GGPP; concentration at which unmodified Rap1a is observed ([4]; Figure 3B): 1 µM
CC(C)=CCC/C(C)=C/CC/C(C)=C/CC(P(=O)(O)O)P(=O)(O)O [Compound 21, 2E,6E-farnesyl bisphosphonate] | – | – | – | – | – | fold more potent than the 2E,6Z-isomer 22 ([1]; ref earlier studies): about 6 fold
CC(C)=CCC/C(C)=C/CC(C/C=C(\C)CCC=C(C)C)(P(=O)(O)O)P(=O)(O)O [DGBP, digeranyl bisphosphonate, reference compound] | accumulation of unmodified Rap1a and Rab6 | – | – | accumulation of unmodified Rap1a and Rab6 | accumulation of intracellular lambda light chain | mode of GGDPS inhibition [1]: competitive with respect to FPP as opposed to IPP; concentration at which unmodified Rap1a is observed ([4]; Figure 3B): 10 µM
CC(C)=CCC/C(C)=C\CC(C/C=C(/C)CCC=C(C)C)(P(=O)(O)O)P(=O)(O)O [dineryl bisphosphonate] | – | – | – | – | – | fold less potent GGDPS inhibitor than DGBP [1]: approximately 14 fold
CC(C)=CCCC(C)=CCC(P(=O)(O)O)P(=O)(O)O [geranyl bisphosphonate] | – | – | – | – | – | potency relative to the corresponding neryl bisphosphonate ([1]; monoalkyl series): at least one order of magnitude more potent
CC(C)=CCCC(C)=CCC(CC=C(C)CCC=C(C)C)(P(=O)(O)O)P(=O)(O)O [geranyl/neryl] | – | – | – | – | – | fold less potent GGDPS inhibitor than DGBP [1]: approximately 14 fold
